Reference: ChEMBL document CHEMBL1126152, “Fluoronaphthyridines as antibacterial agents. 4. Synthesis and structure-activity relationships of 5-substituted-6-fluoro-7-(cycloalkylamino)-1,4-dihydro-4-oxo-1,8- naphthyridine-3-carboxylic acids” (J Med Chem, 1992)
≈ marks a conversion by molar mass, not a printed value.

Experiments:
[1] = test system: Bacteroides fragilis; assay: In vitro for antibacterial activity against […].; format: functional
How it was run: (§1)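 MIC by serial 2-fold broth dilution in nutrient broth with an inoculum of 10^6 CFU/mL. Compound range was 0.0005–250 μg/mL. Plates were incubated 18 h at 37 °C. MIC was taken as the lowest concentration preventing visible growth.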

[2] = test system: Pseudomonas aeruginosa; assay: In vitro for antibacterial activity against Pseudomonas aeruginosa; format: functional; how it was run: as §1
[3] = test system: Streptococcus pneumoniae; assay: Antibacterial activity against Streptococcus pneumoniae; format: functional
[4] = test system: Staphylococcus aureus; assay: Antibacterial activity against Staphylococcus aureus; format: functional
[5] = test system: Morganella morganii; assay: In vitro for antibacterial activity against Morganella morganii; format: functional; how it was run: as §1
[6] = test system: Enterobacter cloacae; assay: In vitro for antibacterial activity against Enterobacter cloacae; format: functional
[7] = test system: Proteus mirabilis; assay: In vitro for antibacterial activity against Proteus mirabilis; format: functional; how it was run: as §1
[8] = test system: Escherichia coli; assay: In vitro for antibacterial activity against Escherichia coli; format: functional; how it was run: as §1
[9] = test system: Klebsiella pneumoniae; assay: In vitro for antibacterial activity against Klebsiella pneumoniae; format: functional; how it was run: as §1
[10] = test system: Serratia marcescens; assay: In vitro for antibacterial activity against Serratia marcescens; format: functional; how it was run: as §1
[11] = test system: Enterococcus faecalis; assay: In vitro for antibacterial activity against Enterococcus faecalis; format: functional; how it was run: as §1
[12] = Solubility was measured at PH - 7.2 buffer
[13] = test system: Staphylococcus aureus; assay: animal or person; format: functional; conditions: in Mus musculus, po, read-out: PD50
[14] = Lethal dose was determined in OF1-strain female Swiss mice after intra venous administration of the drug; conditions: mouse, in vivo, iv
[15] = test system: Pseudomonas aeruginosa; assay: animal or person; format: functional; conditions: in Mus musculus, po, read-out: PD50
[16] = test system: Escherichia coli; assay: Compound was tested for […] against Escherichia coli A 15119 after oral administration of drug in mice; format: functional; conditions: read-out: PD50
How it was run: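 Mouse protection test against systemic infection. Compound was dissolved in sterile water and given orally to female OF1-strain Swiss mice weighing 18–25 g, with five mice per group.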

[17] = Partition coefficient (logD); conditions: octanol/water
[18] = Lethal dose was determined in OF1-strain female Swiss mice after oral administration of the drug; conditions: mouse, in vivo
[19] = test system: Streptococcus pneumoniae; assay: animal or person; format: functional; conditions: in Mus musculus, po, read-out: PD50

Compound | MIC [1] | MIC [2] | MIC [3] | MIC [4] | MIC [5] | MIC [6] | MIC [7] | MIC [8] | MIC [9] | MIC [10] | MIC [11] | solubility [12] | ED50 [13] | LD50 [14] | ED50 [15] | ED50 [16] | logD [17] | LD50 [18] | ED50 [19]
Cc1c(F)c(N2CC[C@H](N)C2)nc2c1c(=O)c(C(=O)O)cn2C(C)(C)CF | 2 µg/mL (≈ 5.26 µM) | 2 µg/mL (≈ 5.26 µM) | 2 µg/mL (≈ 5.26 µM) | 0.25 µg/mL (≈ 0.657 µM) | 0.5 µg/mL (≈ 1.31 µM) | 0.25 µg/mL (≈ 0.657 µM) | 0.5 µg/mL (≈ 1.31 µM) | 0.016 µg/mL (≈ 0.0421 µM) | 0.03 µg/mL (≈ 0.0789 µM) | 0.5 µg/mL (≈ 1.31 µM) | 2 µg/mL (≈ 5.26 µM) |  |  |  |  |  |  |  | 
N[C@H]1CCN(c2nc3c(c(-c4ccccc4)c2F)c(=O)c(C(=O)O)cn3C2CC2)C1 | 125 µg/mL (≈ 306 µM) | 32 µg/mL (≈ 78.3 µM) | 8 µg/mL (≈ 19.6 µM) | 2 µg/mL (≈ 4.9 µM) | 8 µg/mL (≈ 19.6 µM) | 2 µg/mL (≈ 4.9 µM) | 16 µg/mL (≈ 39.2 µM) | 1 µg/mL (≈ 2.45 µM) | 2 µg/mL (≈ 4.9 µM) | 16 µg/mL (≈ 39.2 µM) | 64 µg/mL (≈ 157 µM) |  |  |  |  |  |  |  | 
Cc1c(F)c(N2CC[C@H](N)C2)nc2c1c(=O)c(C(=O)O)cn2-c1ccc(F)cc1 |  | 0.25 µg/mL (≈ 0.624 µM) | 0.03 µg/mL (≈ 0.0749 µM) | 0.004 µg/mL (≈ 0.00999 µM) | 0.008 µg/mL (≈ 0.02 µM) | 0.002 µg/mL (≈ 0.005 µM) | 0.008 µg/mL (≈ 0.02 µM) | 0.002 µg/mL (≈ 0.005 µM) | 0.002 µg/mL (≈ 0.005 µM) | 0.03 µg/mL (≈ 0.0749 µM) | 0.06 µg/mL (≈ 0.15 µM) | 80 µg/mL (≈ 200 µM) | 4.2 mg/kg | 94 mg/kg | 2.9 mg/kg | 4.9 mg/kg | 0.91 | 2500 mg/kg | 14.4 mg/kg
Cc1c(F)c(N2CC[C@H](N)C2)nc2c1c(=O)c(C(=O)O)cn2-c1ccc(F)cc1F | 0.25 µg/mL (≈ 0.598 µM) | 0.25 µg/mL (≈ 0.598 µM) | 0.03 µg/mL (≈ 0.0717 µM) | 0.002 µg/mL (≈ 0.00478 µM) | 0.03 µg/mL (≈ 0.0717 µM) | 0.002 µg/mL (≈ 0.00478 µM) | 0.008 µg/mL (≈ 0.0191 µM) | 0.002 µg/mL (≈ 0.00478 µM) | 0.002 µg/mL (≈ 0.00478 µM) | 0.03 µg/mL (≈ 0.0717 µM) | 0.06 µg/mL (≈ 0.143 µM) | 50 µg/mL (≈ 120 µM) | 1.7 mg/kg | 84 mg/kg | 2.2 mg/kg | 1.8 mg/kg | 1.22 | 2500 mg/kg | 7.9 mg/kg
CC(C)(C)n1cc(C(=O)O)c(=O)c2cc(F)c(N3CCNCC3)nc21 | 8 µg/mL (≈ 23 µM) | 0.5 µg/mL (≈ 1.44 µM) | 1 µg/mL (≈ 2.87 µM) | 0.06 µg/mL (≈ 0.172 µM) | 0.06 µg/mL (≈ 0.172 µM) | 0.06 µg/mL (≈ 0.172 µM) | 0.13 µg/mL (≈ 0.373 µM) | 0.02 µg/mL (≈ 0.0574 µM) | 0.03 µg/mL (≈ 0.0861 µM) | 0.06 µg/mL (≈ 0.172 µM) | 1 µg/mL (≈ 2.87 µM) | 820 µg/mL (≈ 2350 µM) |  |  |  |  | -0.33 |  | 
CC(C)(CF)n1cc(C(=O)O)c(=O)c2cc(F)c(N3CC[C@H](N)C3)nc21 | 16 µg/mL (≈ 43.7 µM) | 1 µg/mL (≈ 2.73 µM) | 0.03 µg/mL (≈ 0.0819 µM) | 0.03 µg/mL (≈ 0.0819 µM) | 0.06 µg/mL (≈ 0.164 µM) | 0.13 µg/mL (≈ 0.355 µM) | 0.5 µg/mL (≈ 1.36 µM) | 0.03 µg/mL (≈ 0.0819 µM) | 0.03 µg/mL (≈ 0.0819 µM) | 0.25 µg/mL (≈ 0.682 µM) | 4 µg/mL (≈ 10.9 µM) |  |  |  |  |  | -0.56 |  | 
CC(C)(C)n1cc(C(=O)O)c(=O)c2cc(F)c(N3CC[C@H](N)C3)nc21 | 1 µg/mL (≈ 2.87 µM) | 0.25 µg/mL (≈ 0.718 µM) | 0.008 µg/mL (≈ 0.023 µM) | 0.004 µg/mL (≈ 0.0115 µM) | 0.13 µg/mL (≈ 0.373 µM) | 0.03 µg/mL (≈ 0.0861 µM) | 0.13 µg/mL (≈ 0.373 µM) | 0.02 µg/mL (≈ 0.0574 µM) | 0.03 µg/mL (≈ 0.0861 µM) | 0.25 µg/mL (≈ 0.718 µM) | 0.06 µg/mL (≈ 0.172 µM) |  |  |  |  |  |  |  | 
O=C(O)c1cn(-c2ccc(F)cc2F)c2nc(N3CCNCC3)c(F)cc2c1=O | 2 µg/mL (≈ 4.95 µM) | 0.5 µg/mL (≈ 1.24 µM) | 0.5 µg/mL (≈ 1.24 µM) | 0.03 µg/mL (≈ 0.0742 µM) | 0.13 µg/mL (≈ 0.322 µM) | 0.03 µg/mL (≈ 0.0742 µM) | 0.06 µg/mL (≈ 0.148 µM) | 0.016 µg/mL (≈ 0.0396 µM) | 0.03 µg/mL (≈ 0.0742 µM) | 0.13 µg/mL (≈ 0.322 µM) | 1 µg/mL (≈ 2.47 µM) |  |  |  |  |  |  |  | 
Cc1c(F)c(N2CC3CCC2CN3)nc2c1c(=O)c(C(=O)O)cn2-c1ccc(F)cc1F (centres undefined) | 4 µg/mL (≈ 9 µM) | 0.5 µg/mL (≈ 1.13 µM) | 0.06 µg/mL (≈ 0.135 µM) | 0.008 µg/mL (≈ 0.018 µM) | 0.13 µg/mL (≈ 0.293 µM) | 0.008 µg/mL (≈ 0.018 µM) | 0.13 µg/mL (≈ 0.293 µM) | 0.008 µg/mL (≈ 0.018 µM) | 0.008 µg/mL (≈ 0.018 µM) | 0.5 µg/mL (≈ 1.13 µM) | 0.25 µg/mL (≈ 0.563 µM) | 10 µg/mL (≈ 22.5 µM) | 5.4 mg/kg | 24 mg/kg | 1.4 mg/kg |  | 0.4 | 2500 mg/kg | 9.5 mg/kg
